Measured values: ChEMBL document CHEMBL4130613, “Identification and Proposed Relative and Absolute Configurations of Niphimycins C-E from the Marine-Derived Streptomyces sp. IMB7-145 by Genomic Analysis” (J Nat Prod, 2018)
Converted amounts (≈) assume the structure as drawn. The source made the active and inactive calls. The rule behind the calls is not given here.

Tests used:
Staphylococcus aureus [1] = test: Antibacterial activity against methicillin-resistant Staphylococcus aureus 12-33 after 18 hrs by agar dilution method; type: functional
[2] = system: Staphylococcus epidermidis; test: Antibacterial activity against methicillin-resistant Staphylococcus epidermidis 12-8 after 18 hrs by agar dilution method; type: functional
Citrobacter freundii = test: Antibacterial activity against Citrobacter freundii ATCC 43864 after 18 hrs by agar dilution method; type: functional; details: ATCC 43864, 18 h
Escherichia coli [3] = test: Antibacterial activity against extended-spectrum beta-lactamase-positive Escherichia coli 12-15 after 18 hrs by agar dilution method; type: functional; details: 12-15, 18 h
Klebsiella pneumoniae [4] = test: Antibacterial activity against NDM-1 positive Klebsiella pneumoniae ATCC BAA-2146 after 18 hrs by agar dilution method; type: functional; details: ATCC BAA-2146, 18 h
[5] = system: Stenotrophomonas maltophilia; test: Antibacterial activity against Stenotrophomonas maltophilia ATCC 13636 after 18 hrs by agar dilution method; type: functional; details: ATCC 13636, 18 h
Escherichia coli [6] = test: Antibacterial activity against extended-spectrum beta-lactamase-negative Escherichia coli 12-14 after 18 hrs by agar dilution method; type: functional; details: 12-14, 18 h
Enterobacter cloacae = test: Antibacterial activity against Enterobacter cloacae ATCC 43560 after 18 hrs by agar dilution method; type: functional; details: ATCC 43560, 18 h
Enterococcus faecalis [7] = test: Antibacterial activity against vancomycin-resistant Enterococcus faecalis ATCC 51299 after 18 hrs by agar dilution method; type: functional
Proteus mirabilis = test: Antibacterial activity against Proteus mirabilis 12-6 after 18 hrs by agar dilution method; type: functional; details: 12-6, 18 h
Candida albicans = test: Antifungal activity against Candida albicans ATCC 10231 after 18 hrs by agar dilution method; type: functional; details: ATCC 10231, 18 h
Klebsiella pneumoniae [8] = test: Antibacterial activity against extended-spectrum beta-lactamase-positive Klebsiella pneumoniae ATCC 700603 after 18 hrs by agar dilution method; type: functional; details: Klebsiella pneumoniae, 700603, 18 h
Enterococcus faecium [9] = test: Antibacterial activity against vancomycin-resistant Enterococcus faecium ATCC 700221 after 18 hrs by agar dilution method; type: functional
Pseudomonas aeruginosa [10] = test: Antibacterial activity against Pseudomonas aeruginosa ATCC 27853 after 18 hrs by agar dilution method; type: functional; details: ATCC 27853, 18 h
Providencia rettgeri = test: Antibacterial activity against Providencia rettgeri ATCC 31052 after 18 hrs by agar dilution method; type: functional; details: ATCC 31052, 18 h
Klebsiella pneumoniae [11] = test: Antibacterial activity against extended-spectrum beta-lactamase-negative Klebsiella pneumoniae 7 after 18 hrs by agar dilution method; type: functional; details: Klebsiella pneumoniae, 7, 18 h
Enterococcus faecium [12] = test: Antibacterial activity against vancomycin-resistant Enterococcus faecium 12-1 after 18 hrs by agar dilution method; type: functional
Serratia marcescens = test: Antibacterial activity against Serratia marcescens ATCC 21074 after 18 hrs by agar dilution method; type: functional; details: ATCC 21074, 18 h
Staphylococcus aureus [13] = test: Antibacterial activity against methicillin-resistant Staphylococcus aureus ATCC 33591 after 18 hrs by agar dilution method; type: functional
Escherichia coli [14] = test: Antibacterial activity against extended-spectrum beta-lactamase-negative Escherichia coli 1515 after 18 hrs by agar dilution method; type: functional; details: Escherichia coli, 1515, 18 h
Pseudomonas aeruginosa [15] = test: Antibacterial activity against Pseudomonas aeruginosa 12-16 after 18 hrs by agar dilution method; type: functional; details: 12-16, 18 h
Klebsiella pneumoniae [16] = test: Antibacterial activity against extended-spectrum beta-lactamase-negative Klebsiella pneumoniae 12-4 after 18 hrs by agar dilution method; type: functional; details: 12-4, 18 h
HeLa = test: Cytotoxicity against human HeLa cells after 48 hrs by SRB assay; type: functional, cell-based
Method in brief: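 HeLa human cervical carcinoma cells obtained from ATCC. Cytotoxicity was read by sulforhodamine B staining following an earlier published protocol, with doxorubicin hydrochloride as positive control. Values are reported as IC50.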

Pseudomonas aeruginosa [17] = test: Antibacterial activity against Pseudomonas aeruginosa PAO1 after 18 hrs by agar dilution method; type: functional; details: PAO1, 18 h
Escherichia coli [18] = test: Antibacterial activity against extended-spectrum beta-lactamase-negative Escherichia coli ATCC 25922 after 18 hrs by agar dilution method; type: functional; details: ATCC 25922, 18 h
Morganella morganii = test: Antibacterial activity against Morganella morganii ATCC 25830 after 18 hrs by agar dilution method; type: functional; details: ATCC 25830, 18 h
Klebsiella aerogenes = test: Antibacterial activity against Enterobacter aerogenes ATCC 13048 after 18 hrs by agar dilution method; type: functional; details: ATCC 13048, 18 h
Klebsiella pneumoniae [19] = test: Antibacterial activity against extended-spectrum beta-lactamase-positive Klebsiella pneumoniae 12-8 after 18 hrs by agar dilution method; type: functional; details: 12-8, 18 h
[20] = system: Acinetobacter calcoaceticus; test: Antibacterial activity against Acinetobacter calcoaceticus ATCC 19606 after 18 hrs by agar dilution method; type: functional; details: ATCC 19606, 18 h
Enterococcus faecalis [21] = test: Antibacterial activity against vancomycin-resistant Enterococcus faecalis 09-9 after 18 hrs by agar dilution method; type: functional
Proteus vulgaris = test: Antibacterial activity against Proteus vulgaris ATCC 29905 after 18 hrs by agar dilution method; type: functional; details: ATCC 29905, 18 h

SMILES: CNC(=N)NCCC/C=C/CCC[C@H](C)C[C@H](C)[C@H]1OC(=O)[C@H](C)[C@H](O)/C=C/[C@H](C)[C@H](O)C[C@H](O)[C@H](C)[C@@H](O)CC[C@H](C)[C@H](O)CC(O)[C@H](O)[C@@H](O)C[C@H](O)C[C@@H](O)C[C@H](O)C[C@@H](O)[C@H](C)[C@H](O)/C=C/C=C/[C@@H]1C (stereo partly drawn)
- Activity (Staphylococcus aureus [1]): Active
- Activity [2]: Active
- MIC (Citrobacter freundii): > 64 µg/mL
- MIC (Escherichia coli [3]): > 64 µg/mL
- MIC (Klebsiella pneumoniae [4]): > 64 µg/mL
- MIC [5]: > 64 µg/mL
- MIC (Escherichia coli [6]): > 64 µg/mL
- MIC (Enterobacter cloacae): > 64 µg/mL
- Activity (Enterococcus faecalis [7]): Active
- MIC (Proteus mirabilis): > 64 µg/mL
- MIC (Candida albicans): 8 to 32 µg/mL (≈ 7.56 to 30.2 µM)
- MIC (Klebsiella pneumoniae [8]): > 64 µg/mL
- Activity (Enterococcus faecium [9]): Active
- MIC (Pseudomonas aeruginosa [10]): > 64 µg/mL
- MIC (Providencia rettgeri): > 64 µg/mL
- MIC (Klebsiella pneumoniae [11]): > 64 µg/mL
- Activity (Enterococcus faecium [12]): Active
- MIC (Serratia marcescens): > 64 µg/mL
- Activity (Staphylococcus aureus [13]): Active
- MIC (Escherichia coli [14]): > 64 µg/mL
- MIC (Pseudomonas aeruginosa [15]): > 64 µg/mL
- MIC (Klebsiella pneumoniae [16]): > 64 µg/mL
- IC50 (HeLa): > 10 µM
- MIC (Pseudomonas aeruginosa [17]): > 64 µg/mL
- MIC (Escherichia coli [18]): > 64 µg/mL
- MIC (Morganella morganii): > 64 µg/mL
- MIC (Klebsiella aerogenes): > 64 µg/mL
- MIC (Klebsiella pneumoniae [19]): > 64 µg/mL
- MIC [20]: > 64 µg/mL
- Activity (Enterococcus faecalis [21]): Active
- MIC (Proteus vulgaris): > 64 µg/mL

SMILES: CNC(=N)NCCC/C=C/CCC[C@H](C)C[C@H](C)[C@H]1OC(=O)[C@H](C)[C@H](O)/C=C/[C@H](C)[C@H](O)C[C@H](O)[C@H](C)[C@@H](O)CC[C@H](C)[C@H](O)C[C@]2(O)O[C@H](C[C@@H](OC(=O)CC(=O)O)C[C@H](O)C[C@@H](O)[C@H](C)[C@H](O)/C=C/C=C/[C@@H]1C)C[C@H](OC(=O)CC(=O)O)[C@H]2O
- Activity (Staphylococcus aureus [1]): Active
- Activity [2]: Active
- MIC (Citrobacter freundii): > 64 µg/mL
- MIC (Escherichia coli [3]): > 64 µg/mL
- MIC (Klebsiella pneumoniae [4]): > 64 µg/mL
- MIC [5]: > 64 µg/mL
- MIC (Escherichia coli [6]): > 64 µg/mL
- MIC (Enterobacter cloacae): > 64 µg/mL
- Activity (Enterococcus faecalis [7]): Active
- MIC (Proteus mirabilis): > 64 µg/mL
- MIC (Candida albicans): 8 to 32 µg/mL (≈ 6.51 to 26 µM)
- MIC (Klebsiella pneumoniae [8]): > 64 µg/mL
- Activity (Enterococcus faecium [9]): Active
- MIC (Pseudomonas aeruginosa [10]): > 64 µg/mL
- MIC (Providencia rettgeri): > 64 µg/mL
- MIC (Klebsiella pneumoniae [11]): > 64 µg/mL
- Activity (Enterococcus faecium [12]): Active
- MIC (Serratia marcescens): > 64 µg/mL
- Activity (Staphylococcus aureus [13]): Active
- MIC (Escherichia coli [14]): > 64 µg/mL
- MIC (Pseudomonas aeruginosa [15]): > 64 µg/mL
- MIC (Klebsiella pneumoniae [16]): > 64 µg/mL
- IC50 (HeLa): 3 to 9 µM
- MIC (Pseudomonas aeruginosa [17]): > 64 µg/mL
- MIC (Escherichia coli [18]): > 64 µg/mL
- MIC (Morganella morganii): > 64 µg/mL
- MIC (Klebsiella aerogenes): > 64 µg/mL
- MIC (Klebsiella pneumoniae [19]): > 64 µg/mL
- MIC [20]: > 64 µg/mL
- Activity (Enterococcus faecalis [21]): Active
- MIC (Proteus vulgaris): > 64 µg/mL

SMILES: CNC(=N)NCCC/C=C/CCC[C@H](C)C[C@H](C)[C@H]1OC(=O)[C@H](C)[C@H](O)/C=C/[C@H](C)[C@H](O)C[C@H](O)[C@H](C)[C@@H](O)CC[C@H](C)[C@H](OC(=O)CC(=O)O)C[C@]2(O)O[C@H](C[C@@H](OC(=O)CC(=O)O)C[C@H](O)C[C@@H](O)[C@H](C)[C@H](O)/C=C/C=C/[C@@H]1C)C[C@H](O)[C@H]2O
- Activity (Staphylococcus aureus [1]): Active
- Activity [2]: Active
- MIC (Citrobacter freundii): > 64 µg/mL
- MIC (Escherichia coli [3]): > 64 µg/mL
- MIC (Klebsiella pneumoniae [4]): > 64 µg/mL
- MIC [5]: > 64 µg/mL
- MIC (Escherichia coli [6]): > 64 µg/mL
- MIC (Enterobacter cloacae): > 64 µg/mL
- Activity (Enterococcus faecalis [7]): Active
- MIC (Proteus mirabilis): > 64 µg/mL
- MIC (Candida albicans): 8 to 32 µg/mL (≈ 6.51 to 26 µM)
- MIC (Klebsiella pneumoniae [8]): > 64 µg/mL
- Activity (Enterococcus faecium [9]): Active
- MIC (Pseudomonas aeruginosa [10]): > 64 µg/mL
- MIC (Providencia rettgeri): > 64 µg/mL
- MIC (Klebsiella pneumoniae [11]): > 64 µg/mL
- Activity (Enterococcus faecium [12]): Active
- MIC (Serratia marcescens): > 64 µg/mL
- Activity (Staphylococcus aureus [13]): Active
- MIC (Escherichia coli [14]): > 64 µg/mL
- MIC (Pseudomonas aeruginosa [15]): > 64 µg/mL
- MIC (Klebsiella pneumoniae [16]): > 64 µg/mL
- IC50 (HeLa): 3 to 9 µM
- MIC (Pseudomonas aeruginosa [17]): > 64 µg/mL
- MIC (Escherichia coli [18]): > 64 µg/mL
- MIC (Morganella morganii): > 64 µg/mL
- MIC (Klebsiella aerogenes): > 64 µg/mL
- MIC (Klebsiella pneumoniae [19]): > 64 µg/mL
- MIC [20]: > 64 µg/mL
- Activity (Enterococcus faecalis [21]): Active
- MIC (Proteus vulgaris): > 64 µg/mL
